Screening data as filed in PubChem.
An excerpt weighted towards active compounds, which were near 3.1% of everything screened.
Ecoli rRNA inh = inhibits bacterial ribosomal RNA function over humanized ribosomes | E. coli WT GFP vs humanized-ribosome RFP mutants, fluorescence, 24 h; active compounds read low; DMSO median 0, no signal -100 | GFP signal change (wild-type ribosome), % (test concentration not listed) | 350,000 tested, 1.6% active;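 active = significant combined selectivity score with lowered wild-type GFP, culture density cut under 30%, mutant RFP and density less affected; inactive = any of these conditions unmet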
Cneo AK release = causes C. neoformans cell lysis | 360,000 tested, 0.2% active | lysis activity, % at 15 µM | adenylate kinase release luminescence, 4 h; normalised: neutral wells 0, clomiphene wells 100;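 active = mean lysis activity across replicates of at least 80%, whatever share of replicates individually reach that level; inactive = mean lysis activity below 80%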
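Assay system: log-phase C. neoformans yeast / Quantity: yeast cell density of 5 × 10^6 cells/mL / Medium: fresh YPD growth medium / Compound: single dose / Timing: static 4 h at 37 °C with compound, 1 h detection / Measured by: adenylate kinase release luminescence / Read-out: lysis from increased AK signal / Benchmarks: Clomiphene as positive lysis control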
INS-1E GSIS act = GLuc luminescence reporter in INS-1E cells, primary screen for activators of glucose-dependent secretion of insulin; INS-1E GLuc reporter insulin secretion, 2-3 h; activation, % at 16.6 µM; 370,000 tested, 0.61% active; AID 743287;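 active = lowest replicate activation of at least 40%, so every replicate reaches that level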
CFTR F508del cor = CFTR F508del correction in bronchial cells; CFBE cells, YFP halide quenching; stimulated with forskolin plus potentiator P3; % fluorescence drop versus neutral controls; activity (quench increase), % at 7.58 µM; 350,000 tested, 0.36% active;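 active = mean added fluorescence quench of at least 8% versus neutral control, with both replicates also reaching 8%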;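 note: cells transiently co-express mutant CFTR-F508del with the halide-sensitive YFP; corrector assay measuring rescue of mutant channel to the surface after 24 h compound exposure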
miR122 inh = blocks miR-122 activity in Huh7 sensor cells; 340,000 tested, 0.3% active; AID 602342; activation (reporter increase), % at 12.5 µM; Huh7 miR-122 Renilla luciferase sensor, 48 h; neutral wells = 0, positive control = 100;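 active = mean replicate activation score at least 90 and every replicate individually at or above 90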;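 note: higher luciferase means less miR-122 activity so hits act as miR-122 inhibitors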
Env fusion inh = HIV envelope-mediated fusion inhibition; HeLa-JRFL Env/CEM21 cell fusion, luciferase; AID 651610; inhibition, % at 12.3 µM; 360,000 tested, 1.1% active;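 active = mean replicate inhibition score of at least 50 and every replicate individually at or above 50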
A number is an active result; n = inactive; u = inconclusive; x = not tested or not shown; [ ] = another dose, or the depositor's remark.

SMILES | Ecoli rRNA inh | Cneo AK release | INS-1E GSIS act | CFTR F508del cor | miR122 inh | Env fusion inh
O=C1[C@H](Cc2ccccc2)NCCCC[C@@H](c2ccc(Cl)cc2)N1Cc1ccccc1 | n | n | n | n | x | n
CC(=O)c1cccc(Nc2c3c(nc4ccccc24)CCC3)c1 | n | n | n | 15 | x | n
O=C(C[C@H]1CC[C@H]2[C@@H](COC[C@H](O)CN2Cc2nccs2)O1)NCc1ccc(F)cc1 | n | n | n | n | n | n
CCOc1cc(C(=O)OCC(=O)Nc2cc(C)on2)cc(OCC)c1OCC | x | n | 76 | x | n | n
O=C(Nc1ccc(Cl)cc1)N[C@@H]1CC[C@H](CCn2cc(-c3ccccc3F)nn2)O[C@@H]1CO | n | n | n | n | x | n
COC(=O)C1=C(C)NC2=C(C(=O)CCC2)C1c1cn(Cc2ccc(Cl)cc2Cl)nc1-c1ccccc1 (stereo not given) | x | n | x | x | n | 110
Cc1ccc(S(=O)(=O)Nc2ccc3c(c2)CC(=O)N([C@@H](C)CO)C[C@@H](C)[C@H](CN(C)S(=O)(=O)c2ccc(C)cc2)O3)cc1 | n | n | n | n | n | n
C[C@H](CO)N1C[C@H](C)[C@@H](CN(C)Cc2ccc(C(F)(F)F)cc2)OCCCC[C@H](C)Oc2ccc(NC(=O)c3ccccc3)cc2C1=O | n | n | n | n | n | n
COc1ccc(N2CC(C(=O)N3CCc4ccccc43)CC2=O)cc1 (stereo not given) | n | n | 66 | n | n | n
CCNc1nc(NCC)nc(NC(N)=S)n1 | n | n | n | n | n | n
Cc1ccc(C(=O)CSc2nc(C)cc(SCc3nnc(-c4ccccc4)o3)n2)cc1 | x | n | x | x | n | 62
CNC[C@H]1Oc2ccc(NC(=O)NC(C)C)cc2C(=O)N(C)C[C@H]1C | n | x | n | x | x | x
CC(C)NC(=O)N1[C@H](CN(C)C(=O)c2ccccc2)[C@@H](c2ccccc2)[C@@H]1CO | n | n | n | n | n | x
O=C(NC[C@@H]1[C@H](c2ccccc2)[C@@H](CO)N1C(=O)Cc1cccnc1)C1CCC1 | n | 84 | n | n | n | x
CC(C)NC(=O)Nc1ccc2c(c1)C(=O)N([C@H](C)CO)C[C@@H](C)[C@@H](CN(C)C(=O)NC(C)C)OCCCC[C@@H](C)O2 | n | n | n | n | n | n
NS(=O)(=O)c1ccc(Nc2nc(-c3cccc([N+](=O)[O-])c3)cs2)cc1 | -27 | n | n | n | n | n
Cc1cccc(-n2c(C)cc(C(=O)NC3CCCCC3)c2C)c1 | x | n | x | x | n | n
CC1(C)Cc2c(sc(NC(=O)c3ccc(S(=O)(=O)N4CCCCCC4)cc3)c2C#N)C(C)(C)N1 | n | n | n | n | x | 62.9
C=C1C(=O)OC2C1CCC(C)=C1C(=O)C3OC3(C)C12 (stereo not given) | n | n | 133.6 | n | n | x
CCCCCCCCN1C(=O)[C@@H](CC(=O)NCc2ccc(OC)c(OC)c2)C[C@@]2(C(=O)OC)C1=C[C@H](C(C)(C)C)O[C@@H]2C | n | x | x | n | x | 70
CC(C)CNS(=O)(=O)c1cc2c3c(c1)CCC(=O)N3CCC2 | n | n | n | n | 93 | n
Cc1ccc(N2C(=O)N3[C@H](c4ccc(Br)cc4)[C@@H]4C(=O)N(C(C)(C)C)C(=O)[C@@H]4[C@]3(C)C2=O)cc1 | n | n | n | n | n | n
CCS(=O)(=O)N1CC2(CN[C@H](CO)c3c2c2ccc(OC)cc2n3C)C1 | n | x | n | x | x | x
COc1ccccc1NC(=O)N1CC(=O)N2[C@H](CO)[C@H](c3ccc(C#Cc4ccccc4)cc3)[C@@H]2C1 | n | x | n | n | x | x
COc1ccc(C2CC(c3ccc4ccccc4c3)=NN2C(=O)CN2CCC(C(N)=O)CC2)cc1 (stereo not given) | -48.2 | n | n | n | n | n
SMILES | Ecoli rRNA inh | Cneo AK release | INS-1E GSIS act | CFTR F508del cor | miR122 inh | Env fusion inh
Cc1cccc(C)c1NC(=S)NC(=O)CCc1ccccc1 | n | n | n | n | n | x
CC(Sc1nc2cc([N+](=O)[O-])ccc2n1-c1ccc(F)cc1)C(=O)NCc1ccc2c(c1)OCO2 (stereo not given) | x | n | n | x | n | 94
CC(C)CC1(C)N=C(c2ccccc2)C(=S)N1 (stereo not given) | n | 82.1 | x | n | n | n
Cn1c(N2CCOCC2)c(/C=N/OC(=O)c2ccc(F)cc2)c2ccccc21 | x | n | x | x | n | 59.3
COc1cccc(S(=O)(=O)N(C)C[C@@H]2Oc3ncc(-c4cccc(C(=O)N(C)C)c4)cc3C(=O)N([C@@H](C)CO)C[C@@H]2C)c1 | n | n | n | n | n | n
CC1(C)c2ssc(=S)c2-c2ccccc2N1C(=O)c1ccco1 | x | n | x | x | n | n
Cc1ccc(CN2CC(N3CCCC3)CS2(=O)=O)cc1 (stereo not given) | n | n | n | n | n | 60
O=C(Nc1ccc(Cl)c(S(=O)(=O)N2CCOCC2)c1)c1ccc2c(c1)OCO2 | -23.2 | n | n | n | n | n
Cc1ccccc1CSc1nc2[nH]ncc2c(=O)[nH]1 | n | x | n | n | x | n
COCCNC(=O)C[C@H]1C[C@@H]2c3cc(NS(=O)(=O)c4ccc(F)cc4)ccc3O[C@@H]2[C@@H](CO)O1 | n | n | n | n | n | n
C(=N\Nc1nncc2ccccc12)/c1ccccn1 | n | n | n | n | n | 84
O=c1cc(O)c(-c2ccc(Cl)cc2)c(Cl)[nH]1 | n | x | n | n | n | n
COc1cccc(OCCCN2CCC(C(O)(c3ccccc3)c3ccccc3)CC2)c1 | n | x | n | n | x | u
COc1cc2c(cc1OC)C1=C(C#N)CCC(=NC(=O)c3ccco3)N1CC2 | n | n | 75 | n | n | n
